Assay results taken from ChEMBL document CHEMBL1154062, “Novel and potent small-molecule urotensin II receptor agonists” (Bioorg Med Chem, 2009).
The source made the active and inactive calls. The calls are words filed in the database; no cut-off is given here.

Assays:
Assay type in all cases: functional, cell-based
[1] = biological target: T1, Urotensin-2 receptor (Homo sapiens, UniProt Q9UKP6); assay: (§1) Agonist activity against human urotensin 2 receptor expressed in […] cells assessed as beta-galactosidase activity after 5 days by R-SAT assay
T1 sequence (Q9UKP6 whole entry): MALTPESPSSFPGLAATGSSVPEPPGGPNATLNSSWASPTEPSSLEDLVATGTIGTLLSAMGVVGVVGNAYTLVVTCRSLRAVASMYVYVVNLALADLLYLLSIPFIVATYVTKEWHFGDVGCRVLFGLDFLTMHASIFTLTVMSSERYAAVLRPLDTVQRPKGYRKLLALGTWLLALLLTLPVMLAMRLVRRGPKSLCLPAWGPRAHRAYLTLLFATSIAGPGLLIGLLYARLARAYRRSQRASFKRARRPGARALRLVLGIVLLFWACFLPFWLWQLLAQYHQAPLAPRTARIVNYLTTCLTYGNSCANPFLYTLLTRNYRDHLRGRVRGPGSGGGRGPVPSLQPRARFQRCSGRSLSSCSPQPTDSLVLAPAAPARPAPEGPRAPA
Outline: (§2)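 NIH-3T3 cells grown to 80% confluence in DMEM with 10% bovine calf serum, transiently transfected in roller bottles for 18 h with human UT receptor plus β-galactosidase marker, then frozen. Thawed cells were plated in DMEM with 0.4% calf serum and 30% UltraCulture onto compound. They were incubated 5 days in 5% CO2, with reporter read at 420 nm. Eight doses in triplicate; EC50 from 2–5 determinations; efficacy normalized to UII = 100%.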

[2] = biological target: T2, Urotensin-2 receptor (Homo sapiens) (UniProt Q9UKP6); assay: Agonist activity against human urotensin 2 receptor expressed in […] cells assessed as beta-galactosidase activity after 5 days by R-SAT assay relative to urotensin 2; outline: as §2
T2 sequence (whole entry): T1 sequence (Q9UKP6 whole entry)

[3] = biological target: T2, Urotensin-2 receptor (Homo sapiens); assay: as §1; outline: as §2

SMILES	EC50 [1]	Efficacy [2]	pEC50 [3]
COc1ccc(-c2ccc(C(=O)NC(CCN(C)C)c3ccc4ccccc4c3)cc2)cc1 (configuration not stated)	105 nM	111%	–
Cc1ccc(C(CCN(C)C)NC(=O)c2cccc(-c3ccc(Cl)cc3)c2)cc1 (configuration not stated)	646 nM	39%	–
COc1ccc(-c2cccc(C(=O)NC(CCN(C)C)c3ccc(C)cc3)c2)cc1 (configuration not stated)	1070 nM	69%	–
CN(C)CCC(NC(=O)c1cccc(-c2ccccc2)c1)c1ccc2ccccc2c1 (configuration not stated)	537 nM	67%	–
CN(C)CCC(NC(=O)c1ccc(-c2ccccc2)cc1)c1ccc2ccccc2c1 (configuration not stated)	120 nM	111%	–
CN(C)CC[C@@H](NC(=O)c1ccc(-c2ccccc2)cc1)c1ccc(Cl)cc1	–	96%	–
CN(C)CCC(NC(=O)c1ccc(-c2ccc3ccccc3c2)cc1)c1ccc(Cl)cc1 (configuration not stated)	309 nM	131%	–
CN(C)CC[C@H](NC(=O)c1ccc(-c2ccccc2)cc1)c1ccc(Cl)cc1	–	116%	–
CO[C@@H](C(=O)N[C@@H](CCN(C)C)c1ccc(Cl)cc1)c1ccccc1	–	165%	–
CN(C)CCC1(c2ccc(Cl)cc2)Cc2ccccc2C(=O)O1 (configuration not stated)	≥ 1120 nM	–	–
COc1ccc(-c2ccc(C(=O)NC(CCN(C)C)c3ccc(C)cc3)cc2)cc1 (configuration not stated)	347 nM	119%	–
CN(C)CCCC(NC(=O)c1ccc(-c2ccccc2)cc1)c1ccc(Cl)cc1 (configuration not stated)	316 nM	91%	–
CN(C)CCC(NC(=O)c1ccc(-c2ccc(Cl)cc2)cc1)c1ccc(Cl)cc1 (configuration not stated)	75.9 nM	137%	–
CN(C)CCC(NC(=O)c1cccc(-c2ccccc2)c1)c1ccc(Cl)cc1 (configuration not stated)	575 nM	92%	–
CN(C)CCC(NC(=O)c1ccc(-c2ccc(Cl)cc2)cc1)c1ccc2ccccc2c1 (configuration not stated)	43.7 nM	129%	–
COc1ccc(-c2ccc(C(=O)NC(CCN(C)C)c3ccc(Cl)cc3)cc2)cc1 (configuration not stated)	74.1 nM	143%	–
CN(C)CCC(NC(=O)c1ccc(-c2ccccc2)cc1)c1ccc(Cl)cc1 (configuration not stated)	–	116%	–
CN(C)CCC(NC(=O)c1cccc(-c2ccc(Cl)cc2)c1)c1ccc(Cl)cc1 (configuration not stated)	437 nM	63%	–
Cc1ccc(C(CCN(C)C)NC(=O)c2ccc(-c3ccc4ccccc4c3)cc2)cc1 (configuration not stated)	813 nM	83%	–

SMILES	EC50 [1]	Efficacy [2]	pEC50 [3]
Cc1ccc(C(CCN(C)C)NC(=O)c2ccc(-c3ccccc3)cc2)cc1 (configuration not stated)	200 nM	114%	–
Cc1ccc(C(CCN(C)C)NC(=O)c2cccc(-c3ccccc3)c2)cc1 (configuration not stated)	813 nM	45%	–
CO[C@@H](C(=O)N[C@@H](CCN(C)C)c1ccc2ccccc2c1)c1ccccc1	741 nM	140%	–
CN(C)CCC(NC(=O)c1cccc(-c2ccc3ccccc3c2)c1)c1ccc2ccccc2c1 (configuration not stated)	3470 nM	–	–
CN(C)CCC(NC(=O)c1cccc(-c2ccc(Cl)cc2)c1)c1ccc2ccccc2c1 (configuration not stated)	1100 nM	45%	–
CO[C@@H](C(=O)N[C@H](CCN(C)C)c1ccc2ccccc2c1)c1ccccc1	2750 nM	53%	–
COc1ccc(-c2cccc(C(=O)NC(CCN(C)C)c3ccc4ccccc4c3)c2)cc1 (configuration not stated)	646 nM	50%	–
CO[C@@H](C(=O)N[C@H](CCN(C)C)c1ccc(Cl)cc1)c1ccccc1	–	112%	–
CN(C)CC[C@@H](NC(=O)c1ccc(-c2ccc(Cl)cc2)cc1)c1ccc2ccccc2c1	457 nM	53%	–
CN(C)CCC(NC(=O)c1cccc(-c2ccc3ccccc3c2)c1)c1ccc(Cl)cc1 (configuration not stated)	363 nM	41%	–
CN(C)CC[C@H](NC(=O)c1ccc(-c2ccc(Cl)cc2)cc1)c1ccc2ccccc2c1	22.9 nM	129%	–
COc1ccc(-c2cccc(C(=O)NC(CCN(C)C)c3ccc(Cl)cc3)c2)cc1 (configuration not stated)	575 nM	78%	–
O=C(NC(CCN1CCCCC1)c1ccc(Cl)cc1)c1ccc(-c2ccccc2)cc1 (configuration not stated)	661 nM	57%	–
Cc1ccc(C(CCN(C)C)NC(=O)c2ccc(-c3ccc(Cl)cc3)cc2)cc1 (configuration not stated)	126 nM	108%	–
O=C(NC(CCN1CCCCC1)c1ccc(Cl)cc1)c1ccccc1 (configuration not stated)	6460 nM	55%	–
Cc1ccc(C(CCN(C)C)NC(=O)c2cccc(-c3ccc4ccccc4c3)c2)cc1 (configuration not stated)	–	inactive	inactive
CN(C)CCC(NC(=O)c1ccc(-c2ccc3ccccc3c2)cc1)c1ccc2ccccc2c1 (configuration not stated)	525 nM	77%	–
CN(C)CCCC(NC(=O)c1ccccc1)c1ccc(Cl)cc1 (configuration not stated)	3800 nM	77%	–
